These results are taken from ChEMBL document CHEMBL1287747, “Highly active antimycobacterial derivatives of benzoxazine” (2010).

Molecules are shown by their SMILES. ≈ marks a conversion by molar mass, not a printed value.

The MIC is the least concentration at which growth counts as inhibited. Higher therefore signals a less susceptible organism.

Assay type in all cases: functional
Test [1] deals with Mycobacterium tuberculosis. Briefly: Antimycobacterial activity against Mycobacterium tuberculosis CNCTC My 331/88 after 21 days by microdilution method. To be noted: CNCTC My 331/88, 504 h. The essentials: (§1)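 Strains from the Czech National Collection of Type Cultures, tested by dilution micromethod in Šula semisynthetic medium. Incubated at 37 °C and read at 14 and 21 days. MIC is the lowest concentration inhibiting growth.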

Test [2] relates to Mycobacterium kansasii. Briefly: Antimycobacterial activity against Mycobacterium kansasii CNCTC My 235/80 after 21 days by microdilution method. To be noted: CNCTC My 235/80, 504 h. The essentials:
as §1
In general terms: Broth dilution looks for growth in wells or tubes with falling amounts of substance.

The test system of test [3] is Mycobacterium tuberculosis. The test is described as follows: Antimycobacterial activity against Mycobacterium tuberculosis CNCTC My 331/88 after 14 days by microdilution method. To be noted: CNCTC My 331/88, 336 h. The essentials: as §1
Test [4] concerns Mycobacterium kansasii. The test is described as follows: Antimycobacterial activity against Mycobacterium kansasii CNCTC My 235/80 after 14 days by microdilution method. The settings on record: CNCTC My 235/80, 336 h. The essentials:
as §1

Test [5] relates to Mycobacterium avium. Briefly: Antimycobacterial activity against Mycobacterium avium CNCTC My 330/88 after 21 days by microdilution method. The settings on record: CNCTC My 330/88, 504 h. The essentials:
as §1

In test [6] the test system is Mycobacterium kansasii. The test is described as follows: Antimycobacterial activity against Mycobacterium kansasii 6509/96 after 21 days by microdilution method. To be noted: 6509/96, 504 h. The essentials:
(§2)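 Clinical isolate that, unlike the standard strain, is not isoniazid-resistant. Tested by dilution micromethod in Šula semisynthetic medium, with compounds added in DMSO at final 1000 down to 0.25 µmol/L in twofold steps. Löwenstein-Jensen plate used as inoculum sterility and growth control. Incubated at 37 °C and read at 14 and 21 days. MIC is the lowest concentration inhibiting growth.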

Test [7] has as its system Mycobacterium avium. The test is described as follows: Antimycobacterial activity against Mycobacterium avium CNCTC My 330/88 after 14 days by microdilution method. The settings on record: CNCTC My 330/88, 336 h. The essentials: as §1
For test [8], the system named is Mycobacterium kansasii. The test is described as follows: Antimycobacterial activity against Mycobacterium kansasii 6509/96 after 14 days by microdilution method. To be noted: 6509/96, 336 h. The essentials: as §2

Take `Cc1ccc2c(=S)n(-c3ccc(C(C)C)cc3)c(=O)oc2c1`: the MIC in test [1] stood at 0.5 µM (≈ 0.156 µg/mL); with Mycobacterium kansasii [2], 4 µM (≈ 1.25 µg/mL); in test [3] it was 0.25 µM (≈ 0.0779 µg/mL); in the test with Mycobacterium kansasii [4], 2 µM (≈ 0.623 µg/mL); with Mycobacterium avium [5] it was 1 µM (≈ 0.311 µg/mL); against Mycobacterium kansasii [6], 2 µM (≈ 0.623 µg/mL). Also, the MIC against Mycobacterium avium [7] was 0.5 µM (≈ 0.156 µg/mL); against Mycobacterium kansasii [8] it was 1 µM (≈ 0.311 µg/mL).

As to `CC(C)c1ccc(-n2c(=S)oc3ccc(Br)cc3c2=S)cc1`, the MIC in test [1] was 1 µM (≈ 0.392 µg/mL); with Mycobacterium kansasii [2] it was 62.5 µM (≈ 24.5 µg/mL); in test [3] it was 0.5 µM (≈ 0.196 µg/mL); against Mycobacterium kansasii [4], 32 µM (≈ 12.6 µg/mL); in the test on Mycobacterium avium [5], 16 µM (≈ 6.28 µg/mL); in the test with Mycobacterium kansasii [6], 8 µM (≈ 3.14 µg/mL). Besides, the MIC amounted to 8 µM (≈ 3.14 µg/mL) in the test with Mycobacterium avium [7] and 4 µM (≈ 1.57 µg/mL) against Mycobacterium kansasii [8].

In the case of `CCC(C)c1ccc(-n2c(=O)oc3ccc(Cl)cc3c2=O)cc1` (stereo not given), the minimum inhibitory concentration (MIC) in test [1] is 8 µM (≈ 2.64 µg/mL); against Mycobacterium kansasii [2] it was 16 µM (≈ 5.28 µg/mL); in test [3] it was 4 µM (≈ 1.32 µg/mL); with Mycobacterium kansasii [4] it was 16 µM (≈ 5.28 µg/mL); in the test with Mycobacterium avium [5] it was 32 µM (≈ 10.6 µg/mL); against Mycobacterium kansasii [6], 16 µM (≈ 5.28 µg/mL). The MIC turned out to be 32 µM (≈ 10.6 µg/mL) in the test on Mycobacterium avium [7] and 16 µM (≈ 5.28 µg/mL) against Mycobacterium kansasii [8].

In the case of `CCC(C)c1ccc(-n2c(=O)oc3cc(Cl)ccc3c2=S)cc1` (stereo not given), the MIC in test [1] was 2 µM (≈ 0.692 µg/mL); with Mycobacterium kansasii [2], 8 µM (≈ 2.77 µg/mL); in test [3] it was 1 µM (≈ 0.346 µg/mL); with Mycobacterium kansasii [4], 4 µM (≈ 1.38 µg/mL); with Mycobacterium avium [5], 8 µM (≈ 2.77 µg/mL); with Mycobacterium kansasii [6], 2 µM (≈ 0.692 µg/mL). For the same compound, the values for the MIC against Mycobacterium avium [7] and with Mycobacterium kansasii [8] were 8 µM (≈ 2.77 µg/mL) and 1 µM (≈ 0.346 µg/mL), respectively.

`CC(C)(C)c1ccc(-n2c(=O)oc3cc(Cl)ccc3c2=S)cc1`: the MIC stood at 2 µM (≈ 0.692 µg/mL) in test [1]; 8 µM (≈ 2.77 µg/mL) against Mycobacterium kansasii [2]; 2 µM (≈ 0.692 µg/mL) in test [3]; 4 µM (≈ 1.38 µg/mL) against Mycobacterium kansasii [4]; 8 µM (≈ 2.77 µg/mL) against Mycobacterium avium [5]; 4 µM (≈ 1.38 µg/mL) in the test with Mycobacterium kansasii [6]. Further, the MIC in the test on Mycobacterium avium [7] amounted to 4 µM (≈ 1.38 µg/mL); with Mycobacterium kansasii [8] it was 2 µM (≈ 0.692 µg/mL).
